Measurements reported in ChEMBL document CHEMBL4152234, “Aminobenzothiazole derivatives stabilize the thermolabile p53 cancer mutant Y220C and show anticancer activity in p53-Y220C cell lines” (Eur J Med Chem, 2018).
Activity calls are given as the source filed them. The calls are words filed in the database; no cut-off is given here.

What was measured:
[1] = system: Cellular tumor antigen p53 (Homo sapiens), P04637 [Y220C]; test: Activation of p53 Y220C mutant in human NUGC3 cells assessed as change in EGR1 mRNA level at 60 uM after 18 hrs by RT-PCR method relative to control; type: cell-based
Outline: (§1)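 p53 signalling qPCR array covering 84 genes. Cells were exposed for 18 h, with 0.5% DMSO in both compound and control samples. Total RNA was extracted and purified. Fold-changes were calculated by ΔΔCt using β2-microglobulin (B2M) as the housekeeping gene. Two independent biological replicates were run per cell line.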

[2] = system: Cellular tumor antigen p53 (Homo sapiens), P04637 [Y220C]; test: Activation of p53 Y220C mutant in human NUGC3 cells assessed as change in FADD mRNA level at 60 uM after 18 hrs by RT-PCR method relative to control; type: cell-based; outline: as §1
[3] = target: T1, Cellular tumor antigen p53 (Homo sapiens, UniProt P04637); test: Activation of p53 in human NUGC4 cells assessed as change in PTTG1 mRNA level at 60 uM after 18 hrs by RT-PCR method relative to control; type: cell-based; details: read-out: FC
[4] = system: Cellular tumor antigen p53 (Homo sapiens), P04637 [Y220C]; test: Activation of p53 Y220C mutant in human NUGC3 cells assessed as change in BID mRNA level at 60 uM after 18 hrs by RT-PCR method relative to control; type: cell-based; outline: as §1
[5] = target: T1, Cellular tumor antigen p53; test: Activation of p53 in human NUGC4 cells assessed as change in CHEK2 mRNA level at 60 uM after 18 hrs by RT-PCR method relative to control; type: cell-based; details: read-out: FC
Outline: (§2)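 p53 signaling qPCR array of 84 p53-pathway genes. Cells were treated in 6-well plates for 18 h with 0.5% DMSO in compound and control samples. Total RNA was extracted and fold-changes were obtained by the ΔΔCt method against untreated control, with β2-microglobulin (B2M) as housekeeping gene. Two independent biological replicates per cell line.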

[6] = target: T1, Cellular tumor antigen p53; test: Activation of p53 in human NUGC4 cells assessed as change in APAF1 mRNA level at 60 uM after 18 hrs by RT-PCR method relative to control; type: cell-based; details: read-out: FC
Outline: (§3)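 p53 signalling qPCR array covering 84 p53 pathway genes. Cells were exposed for 18 h, and compound and control wells both held 0.5% DMSO. Total RNA was extracted and purified. Fold-changes were calculated by the ΔΔCt method against the untreated sample, with β2-microglobulin (B2M) as the housekeeping gene. Each cell line was run in two independent biological replicates.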

[7] = system: Cellular tumor antigen p53 (Homo sapiens), P04637 [Y220C]; test: Activation of p53 Y220C mutant in human NUGC3 cells assessed as change in SESN2 mRNA level at 60 uM after 18 hrs by RT-PCR method relative to control; type: cell-based; outline: as §3
[8] = target: T1, Cellular tumor antigen p53; test: Activation of p53 in human NUGC4 cells assessed as change in TP63 mRNA level at 60 uM after 18 hrs by RT-PCR method relative to control; type: cell-based; details: read-out: FC
[9] = target: T1, Cellular tumor antigen p53; test: Activation of p53 in human NUGC4 cells assessed as change in E2F1 mRNA level at 60 uM after 18 hrs by RT-PCR method relative to control; type: cell-based; details: read-out: FC; outline: as §2
[10] = target: T1, Cellular tumor antigen p53; test: Activation of p53 in human NUGC4 cells assessed as change in BRCA2 mRNA level at 60 uM after 18 hrs by RT-PCR method relative to control; type: cell-based; details: read-out: FC; outline: as §2
[11] = system: Cellular tumor antigen p53 (Homo sapiens), P04637 [Y220C]; test: Activation of p53 Y220C mutant in human NUGC3 cells assessed as change in BIRC5 mRNA level at 60 uM after 18 hrs by RT-PCR method relative to control; type: cell-based; outline: as §1
[12] = system: Cellular tumor antigen p53 (Homo sapiens), P04637 [Y220C]; test: Activation of p53 Y220C mutant in human NUGC3 cells assessed as change in PRC1 mRNA level at 60 uM after 18 hrs by RT-PCR method relative to control; type: cell-based; outline: as §3
[13] = system: Cellular tumor antigen p53 (Homo sapiens), P04637 [Y220C]; test: Activation of p53 Y220C mutant in human NUGC3 cells assessed as change in S1AH1 mRNA level at 60 uM after 18 hrs by RT-PCR method relative to control; type: cell-based; outline: as §3
[14] = system: Huh-7; test: Upregulation of BAX mRNA level in p53 Y220C mutant knockout human HuH7 cells at 30 uM after 18 hrs by RT-PCR method; type: functional, cell-based
[15] = target: T1, Cellular tumor antigen p53; test: Activation of p53 in human NUGC4 cells assessed as change in TNFRSF10D mRNA level at 60 uM after 18 hrs by RT-PCR method relative to control; type: cell-based; details: read-out: FC
[16] = system: Cellular tumor antigen p53 (Homo sapiens), P04637 [Y220C]; test: Activation of p53 Y220C mutant in human NUGC3 cells assessed as change in TNFRSF10B mRNA level at 60 uM after 18 hrs by RT-PCR method relative to control; type: cell-based; outline: as §3
[17] = system: Huh-7; test: Upregulation of BBC3 mRNA level in p53 Y220C mutant knockout human HuH7 cells at 30 uM after 18 hrs by RT-PCR method; type: functional, cell-based
[18] = system: Cellular tumor antigen p53 (Homo sapiens), P04637 [Y220C]; test: Activation of p53 Y220C mutant in human NUGC3 cells assessed as change in CHEK2 mRNA level at 60 uM after 18 hrs by RT-PCR method relative to control; type: cell-based; outline: as §1
[19] = target: T1, Cellular tumor antigen p53; test: Activation of p53 in human NUGC4 cells assessed as change in HK2 mRNA level at 60 uM after 18 hrs by RT-PCR method relative to control; type: cell-based; details: read-out: FC; outline: as §2
[20] = target: T1, Cellular tumor antigen p53; test: Activation of p53 in human NUGC4 cells assessed as change in CDC25A mRNA level at 60 uM after 18 hrs by RT-PCR method relative to control; type: cell-based; details: read-out: FC; outline: as §2
[21] = system: Cellular tumor antigen p53 (Homo sapiens), P04637 [Y220C]; test: Activation of p53 Y220C mutant in human NUGC3 cells assessed as change in ATR mRNA level at 60 uM after 18 hrs by RT-PCR method relative to control; type: cell-based; outline: as §1
[22] = system: Cellular tumor antigen p53 (Homo sapiens), P04637 [Y220C]; test: Activation of p53 Y220C mutant in human HuH7 cells assessed as increase in BBC3 mRNA level at 30 uM after 18 hrs by RT-PCR method; type: cell-based
Outline: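 Real-time PCR. Cells were treated for 18 h, with 0.5% DMSO in both compound and control samples. Relative mRNA levels were quantified by the ΔΔCt method as fold-change against the untreated sample. Each sample was measured in triplicate, and data are given as mean ± SEM with an unpaired t-test.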

[23] = target: T1, Cellular tumor antigen p53; test: Activation of p53 in human NUGC4 cells assessed as change in TP73 mRNA level at 60 uM after 18 hrs by RT-PCR method relative to control; type: cell-based; details: read-out: FC
[24] = target: T1, Cellular tumor antigen p53; test: Activation of p53 in human NUGC4 cells assessed as change in MYC mRNA level at 60 uM after 18 hrs by RT-PCR method relative to control; type: cell-based; details: read-out: FC; outline: as §2
[25] = system: Cellular tumor antigen p53 (Homo sapiens), P04637 [Y220C]; test: Activation of p53 Y220C mutant in human NUGC3 cells assessed as change in PTTG1 mRNA level at 60 uM after 18 hrs by RT-PCR method relative to control; type: cell-based; outline: as §3
[26] = system: Cellular tumor antigen p53 (Homo sapiens), P04637 [Y220C]; test: Activation of p53 Y220C mutant in human NUGC3 cells assessed as change in FASLG mRNA level at 60 uM after 18 hrs by RT-PCR method relative to control; type: cell-based; outline: as §1
[27] = system: Cellular tumor antigen p53 (Homo sapiens), P04637 [Y220C]; test: Activation of p53 Y220C mutant in human NUGC3 cells assessed as change in EGFR mRNA level at 60 uM after 18 hrs by RT-PCR method relative to control; type: cell-based; outline: as §1
[28] = system: Cellular tumor antigen p53 (Homo sapiens), P04637 [Y220C]; test: Activation of p53 Y220C mutant in human NUGC3 cells assessed as change in CDC25A mRNA level at 60 uM after 18 hrs by RT-PCR method relative to control; type: cell-based; outline: as §1

fold change (FC) [1]: 1
fold change (FC) [2]: 0.4
fold induction at 60 µM [3]: 0.9
fold change (FC) [4]: 1.2
fold induction at 60 µM [5]: 0.7
fold induction at 60 µM [6]: 1
fold change (FC) [7]: 0.7
fold induction at 60 µM [8]: 0.5
fold induction at 60 µM [9]: 0.5
fold induction at 60 µM [10]: 0.6
fold change (FC) [11]: 0.6
fold change (FC) [12]: 1.1
fold change (FC) [13]: 1.5
fold induction at 60 µM [15]: 1
fold change (FC) [16]: 1.8
fold change (FC) [18]: 1.1
fold induction at 60 µM [19]: 0.8
fold induction at 60 µM [20]: 0.4
fold change (FC) [21]: 1
Activity [22]: Active
fold induction at 60 µM [23]: 0.4
fold induction at 60 µM [24]: 0.7
fold change (FC) [25]: 1.5
fold change (FC) [26]: 1.1
fold change (FC) [27]: 1
fold change (FC) [28]: 0.6
Compound: CCNC(=O)c1c(O)c(I)c(-n2cccc2)c2sc(N(CC)CC)nc12
Activity [14]: inactive
Activity [17]: inactive
